TPT1 inh: C. albicans TPT1 enzyme inhibition; 300,000 compounds, 0.81% hits; recombinant caTPT1, FP RNA substrate dephosphorylation; inhibition, % at 5 µM;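 active means inhibition above the mean of all tested compounds plus 3 SD, set per screening campaign, cut at about 24% in these data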;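 further: plate controls were DMSO alone for no effect and ferristatin control at 100 nM for full effect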
CSN inh: blocks human CSN-mediated cullin deneddylation; Q92905; inhibition, % at 12.5 µM; AID 651999; Purified CSN, SCF-Nedd8-OG deneddylation, fluorescence polarization; 360,000 compounds, 0.38% hits;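 active means pattern-corrected inhibition above about 35%, with an unprinted fluorescence ratio check between 0.5 and 1.5, limit read from the data, passing the limit was not always enough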;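 further: 0% = enzyme with substrate and 100% = substrate without enzyme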
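Assay system: purified human Csn5 enzyme expressed in HEK293T cells; measure: % inhibition; also added: SCFSkp2-Nedd8OG substrate at 10 nM final; technique: fluorescence polarization; times: reaction 90 min, room temperature; medium: Tris buffer pH 7.5, NaCl, DTT, Tween-20, trehalose, ovalbumin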
Rtt109 HAT inh: inhibitors of Candida albicans Rtt109/Vps75 histone acetyltransferase; Q5AAJ8; purified Rtt109/Vps75, ThioGlo CoA-SH fluorescence, 4 h; inhibition, % at 34.9 µM; 330,000 compounds, 0.16% hits; AID 540336;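 active means inhibition of at least 50% in every replicate; inconclusive means best replicate reaches 50% inhibition but some replicates fall short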
Target sequence (Q5AAJ8 whole entry, looked up): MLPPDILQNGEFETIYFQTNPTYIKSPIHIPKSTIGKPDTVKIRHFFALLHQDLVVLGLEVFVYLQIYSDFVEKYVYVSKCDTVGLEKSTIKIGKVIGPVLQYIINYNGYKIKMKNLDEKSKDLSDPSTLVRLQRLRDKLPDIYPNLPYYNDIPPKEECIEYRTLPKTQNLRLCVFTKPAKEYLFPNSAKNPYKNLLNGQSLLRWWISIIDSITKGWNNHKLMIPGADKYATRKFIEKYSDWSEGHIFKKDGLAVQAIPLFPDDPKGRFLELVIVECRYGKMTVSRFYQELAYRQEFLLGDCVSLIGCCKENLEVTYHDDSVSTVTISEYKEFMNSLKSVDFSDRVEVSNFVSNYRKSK
HNF4A DNA FP: change in binding of human HNF4 alpha to DNA; P41235; HNF4a-FITC DNA binding, fluorescence polarization, 1 h; activity change, % at 10 µM; 360,000 compounds, 0.3% hits; in the data active means activity change above about 30%, passing the limit was not always enough
Numbers without * were called inactive; i = inactive; ? = inconclusive; · = no result shown. Hits are enriched below; roughly 1.2% of the tested compounds scored in any of these assays.

SMILES	TPT1 inh	CSN inh	Rtt109 HAT inh	HNF4A DNA FP
Cc1cccc(C)c1NC(=O)C(c1ccnc2ccccc12)n1c(=O)c(-c2ccco2)nc2ccccc21 (centres undefined)	·	21	·	44*
COc1ccc(/C=C2\SC(=O)N(CCNC(=O)C3CCN(S(=O)(=O)c4cccs4)CC3)C2=O)cc1	-3	-4	4	31*
O=C(Nc1ccccc1)c1cc(C2CCCN(C(=O)c3cccs3)C2)on1 (centres undefined)	·	5	·	1
COc1ccc(-n2nc(C(=O)NCC(=O)N3CCC(C)CC3)c3ccccc3c2=O)c(OC)c1	-4	2	-7	-3
Oc1cc2c(cc1O)C1c3ccc(O)c(O)c3OCC1(O)C2 (centres undefined)	-3	18	159*	6
CCCCN(C/C=C/c1ccccc1OC)Cc1ccccc1	2	4	64*	1
CCN1C(=O)/C(=C/c2cn(-c3ccccc3)nc2-c2cccnc2)SC1=S	·	23	-1	40*
COc1ccc(-c2c(C)nn3c(C)cc(C)nc23)cc1	0	-3	58*	-3
O=C(C[C@@H]1C/C=C\C[C@H](Cc2ccc(F)cc2)C(=O)OC[C@@H](c2ccccc2)NC1=O)NCCO	·	-1	2	-1
CN(Cc1ccccc1Cl)C(=O)C1CCC(=O)N(C2CCCCCC2)C1 (centres undefined)	·	-2	-5	2
C/C=C/n1ccnc1CC(O)(c1ccccc1)c1ccc(C)cc1 (centres undefined)	1	0	60*	-1
CC(=O)C1=C(C)N=c2s/c(=C/c3ccc4c(c3)OCO4)c(=O)n2C1c1ccc(N(C)C)cc1 (centres undefined)	·	42*	-7	78*
CCC1=NN2C(=N)/C(=C/c3ccc(OS(=O)(=O)c4ccccc4)cc3)C(=O)N=C2S1	12	6	10	33*
O=C(COc1ccccc1Cl)N1CCNC1=O	·	-2	-2	-1
N#CC(C(=O)NCCc1ccccc1)c1nc2ccccc2nc1N1CCCCC1 (centres undefined)	0	3	3	11
CCOC(=O)[C@]12CCCC=C1N(Cc1ccc(Cl)cc1Cl)C(=O)[C@H](CC(=O)NCC13CC4CC(CC(C4)C1)C3)C2	·	2	·	2
C=CC(=O)Nc1cccc(Oc2ccnc(Nc3ccc(N4CCN(C)CC4)cc3)n2)c1	·	7	4	23
COc1ccc(-c2ccc(C#N)c(SCC(=O)Nc3sc4c(c3C#N)CCC4)n2)cc1OC	15	121	-8	47*
Cc1ccc(C(=O)Nc2cc3[nH]c(=O)oc3cc2C)cc1	-1	7	-8	-1
CN(C(=O)CCc1nc2ccccc2c(=O)[nH]1)C1CCS(=O)(=O)C1 (centres undefined)	·	2	8	0
O=C(O)CCN1C(=O)/C(=C\c2ccc(-c3nc4ccccc4s3)o2)SC1=S	41*	i	-9	45*
COc1ccccc1Nc1nn2c(=O)c3ccc(C(=O)NCc4cccnc4)cc3nc2s1	-2	84*	15	90*
O=C(NCCCn1ccnc1)c1sc2cc([N+](=O)[O-])ccc2c1Cl	·	-3	·	8
Cc1ccccc1/C=C/C(=O)NCC(=O)N1CCC(N(C)C2CCCCC2C)CC1 (centres undefined)	-1	-3	60*	-1
Cc1cc(C)nc(Sc2nc(Cl)nc(N(c3ccccc3)c3ccccc3)n2)n1	3	0	79*	1
SMILES	TPT1 inh	CSN inh	Rtt109 HAT inh	HNF4A DNA FP
COc1cccc(COC(=O)CSCC(=O)Nc2ccc(C)cc2)c1OC	·	3	·	0
CCOC(=O)c1c(NC(=O)COC(=O)c2ccc(NC(=O)CC#N)cc2)sc(C(=O)NC)c1C	·	40*	-5	-15
CCOc1ccc(N2CC(C(=O)OC)CC2=O)cc1 (centres undefined)	-1	31	4	50*
COc1cc(NC(=O)c2cccnc2)ccc1-c1cc2ccccc2oc1=O	-4	·	·	·
O=C(O)CCCCC1CCSS1 (centres undefined)	4	35*	14	3
CCN1C(=O)/C(=C/C=C2\C=CN(CC)c3ccccc32)SC1=S	2	4	-4	2
O=C(Nc1ccccc1)c1oc2ccccc2c1NC(=O)C1CC1	1	-1	-5	61*
CN(C)c1ccc(/C=C2/C=C(c3ccc4c(c3)CCCC4)OC2=O)cc1	6	20	4	45*
O=C(CN1CCOCC1)Nc1cccc(C(F)(F)F)c1	-4	0	55*	0
CCCCCCCNC(=O)C1(CC2CC(c3ccc(Cl)cc3)=NO2)CCN(C(=O)OC(C)(C)C)CC1 (centres undefined)	-3	-1	1	1
COc1ccc(NC(=O)C(c2ccnc3ccccc23)n2c(=O)c(-c3ccco3)nc3ccccc32)cc1 (centres undefined)	·	12	·	11
Cc1cccc(C)c1NC(=S)Nc1ccc(F)cc1	0	-9	4	0
Cc1cc(Cl)c(S(=O)(=O)N2CCCC2)cc1OCC(N)=O	-1	2	50*	-1
CC[C@]12c3[nH]c4ccc(Cl)cc4c3CCN1C(=O)[C@@H](CC(=O)NCCN1CCOCC1)C[C@@H]2C(=O)N1CCN(C(=O)c2ccco2)CC1	·	95*	-3	-1
O=C(O)CC/C(=N/NC(=O)CNC(=O)c1ccc2c(c1)OCCO2)c1ccccc1	3	-3	-3	0
COc1ccc(Cl)cc1Cn1c(C)c(C(=O)NCc2ccc3c(c2)OCCO3)sc1=O	·	2	·	1
CCOC(=O)c1c(NC(=O)COC(=O)CCOc2ccc(OCC)cc2)sc(C(=O)N(C)C)c1C	-1	121*	16	-1
Cc1cc(/C=C2\SC(=O)N(C)C2=O)c(C)n1-c1ccc(O)cc1	3	-2	-10	2
Cc1c(Cl)c([N+](=O)[O-])nn1CC(=O)NCc1cccnc1	-1	-1	-2	1
N#Cc1sc2nc(-c3ccccc3)cc(-c3ccco3)c2c1N	10	40*	-5	11
COc1ccc(Cl)cc1NC(=O)CN1c2ccccc2CC1C (centres undefined)	0	-1	-8	33*
CC(Nc1ccc(F)cc1F)C(=O)NC(=O)NC1CCCCC1 (centres undefined)	0	0	2	144*
CC(=O)Nc1ccc(OCC(=O)NCc2ccccc2)cc1	-1	1	52*	2
COc1cccc(OC)c1C(=O)Nc1cccc(-c2ccc(N3CCOCC3)nn2)c1	0	-7	52*	-1

Bioassay records deposited in PubChem BioAssay by several laboratories.
